Measured values: ChEMBL document CHEMBL4118251 (J Med Chem, 2018)

Tests used:
[1] = Solubility in pH 4.5 acetate buffer at 10 mg/ml after 2 hrs by UPLC-UV analysis; format: physicochemical
In short: (§1)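 Buffers were 100 mM sodium acetate pH 4.5 or 100 mM sodium phosphate pH 7.4, with or without 0.5% phenol. Solid peptide was dispersed at 10 mg/mL, with content corrected by UPLC-MS and ion chromatography, and gently agitated for 2 h. After centrifugation (15 min, 3000 rcf), the supernatant was diluted 1:10 and quantified by UPLC-UV against a DMSO standard curve.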

[2] = Solubility in pH 4.5 acetate buffer at 10 mg/ml after 2 hrs in presence of 0.5% phenol by UPLC-UV analysis
[3] = Agonist activity at monkey glucagon receptor expressed in HEK293 cells assessed as cAMP accumulation after 30 mins by HTRF assay; format: cell-based, Macaca mulatta; settings: Macaca mulatta, HEK293, 0.5 h
In short: (§2)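 HEK293 lines stably expressing human or monkey receptor were detached with accutase. Cells were resuspended at 400 000 cells/mL in HBSS/20 mM HEPES/0.1% BSA/2 mM IBMX and exposed to peptide for 30 min at room temperature. cAMP was read by HTRF (665/620 nm) after 1 h lysis.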

[4] = tested on: Cynomolgus monkey; experiment: Antiobesity activity in diet-induced obesity cynomolgus monkey model assessed as reduction in body weight at 1.5 ug/kg on day 1 to 3, 3 ug/kg on day 4 to 6, 4.5 ug/kg on day 7 to 9, 6 ug/kg from day 10 to 17 and 8 ug/kg on day 18 to 42 administered sc once daily measured every 3 to 4 days during compound dosing relative to control; format: functional, Macaca fascicularis; set-up: scale not given: the % may be the effect or the level left
In short: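 Obese diabetic cynomolgus monkeys were offered about 680 kcal/day. They were block-randomized into 3 groups by body weight, fasted glucose and %HbA1C. Dosing was once daily sc in PBS vehicle over a 6-week study with ramped doses. Food and water intake were logged daily, and body weight was measured every 3–4 days. Two insulin-requiring vehicle animals were excluded.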

[5] = Solubility in pH 4.5 acetate buffer at 10 mg/ml after 2 hrs in presence of 0.5% phenol by UPLC-UV analysis; format: physicochemical; in short: as §1
[6] = tested on: Cynomolgus monkey; experiment: Potency index, ratio of liraglutide dose to compound dose for antiobesity activity in diet-induced obesity cynomolgus monkey model assessed as reduction in body weight administered sc once daily measured every 3 to 4 days during compound dosing; format: functional, Macaca fascicularis
[7] = Plasma concentration in diet-induced obesity cynomolgus monkey model at 8 ug/kg, sc for 6 weeks measured 2 hrs post dose on day 43 by LC-MS analysis; format: ADME, organism-based, Macaca fascicularis; settings: 0.008 mg/kg
In short: (§3)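 Obese diabetic cynomolgus monkeys were dosed once daily sc with PBS-diluted drug for 6 weeks. On day 43, blood was drawn just before dosing and at 1, 2, 4, 8 and 22 h after, into EDTA-2K tubes. Plasma was separated at 2500 × g for 10 min at 4 °C. The dual agonist was measured by LC-MS after protein precipitation; liraglutide was measured by ELISA.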

[8] = biological target: Glucagon receptor (Homo sapiens, UniProt P47871); experiment: Agonist activity at human glucagon receptor expressed in HEK293 cells assessed as cAMP accumulation after 30 mins by HTRF assay; format: functional, cell-based
Chain of Glucagon receptor (P47871 whole entry): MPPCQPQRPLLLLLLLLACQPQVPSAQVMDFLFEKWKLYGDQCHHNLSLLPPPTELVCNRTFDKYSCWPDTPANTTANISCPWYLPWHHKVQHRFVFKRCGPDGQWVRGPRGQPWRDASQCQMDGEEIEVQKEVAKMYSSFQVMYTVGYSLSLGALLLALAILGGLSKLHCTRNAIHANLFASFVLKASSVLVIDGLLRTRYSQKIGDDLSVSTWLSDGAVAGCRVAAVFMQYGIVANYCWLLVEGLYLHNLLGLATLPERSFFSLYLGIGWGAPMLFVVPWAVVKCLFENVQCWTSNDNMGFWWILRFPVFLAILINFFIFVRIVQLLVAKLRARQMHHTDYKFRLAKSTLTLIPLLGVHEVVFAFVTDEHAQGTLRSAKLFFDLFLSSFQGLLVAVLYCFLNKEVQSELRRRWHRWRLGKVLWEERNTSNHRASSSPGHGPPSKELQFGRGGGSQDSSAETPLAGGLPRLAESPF

[9] = Solubility in pH 4.5 acetate buffer at 10 mg/ml after 2 hrs by UPLC-UV analysis
[10] = Plasma concentration in diet-induced obesity cynomolgus monkey model at 8 ug/kg, sc for 6 weeks measured 4 hrs post dose on day 43 by LC-MS analysis; format: ADME, organism-based, Macaca fascicularis; settings: 0.008 mg/kg; in short: as §3
[11] = Plasma concentration in diet-induced obesity cynomolgus monkey model at 8 ug/kg, sc for 6 weeks measured 8 hrs post dose on day 43 by LC-MS analysis; format: ADME, organism-based, Macaca fascicularis; settings: 0.008 mg/kg; in short: as §3
[12] = biological target: Glucagon-like peptide 1 receptor (Macaca fascicularis, UniProt F8V479); experiment: Agonist activity at monkey GLP1R expressed in HEK293 cells assessed as cAMP accumulation after 30 mins by HTRF assay; format: cell-based, Macaca mulatta
Chain of Glucagon-like peptide 1 receptor (Macaca fascicularis, UniProt F8V479) (F8V479 whole entry): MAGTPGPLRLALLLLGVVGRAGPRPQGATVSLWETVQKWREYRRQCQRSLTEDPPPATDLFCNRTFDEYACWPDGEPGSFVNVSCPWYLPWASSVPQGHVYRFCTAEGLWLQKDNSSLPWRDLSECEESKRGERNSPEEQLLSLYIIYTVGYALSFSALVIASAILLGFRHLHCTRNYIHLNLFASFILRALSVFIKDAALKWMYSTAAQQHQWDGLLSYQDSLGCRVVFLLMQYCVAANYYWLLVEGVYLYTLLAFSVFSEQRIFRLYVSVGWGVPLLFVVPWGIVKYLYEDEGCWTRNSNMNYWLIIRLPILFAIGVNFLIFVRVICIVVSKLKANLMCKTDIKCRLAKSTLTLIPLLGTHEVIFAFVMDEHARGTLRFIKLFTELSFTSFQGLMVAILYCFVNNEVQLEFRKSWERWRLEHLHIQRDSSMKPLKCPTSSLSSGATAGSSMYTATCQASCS

[13] = Plasma concentration in diet-induced obesity cynomolgus monkey model at 8 ug/kg, sc for 6 weeks measured […] dose on day 43 by LC-MS analysis; format: ADME, organism-based, Macaca fascicularis; settings: 0.008 mg/kg; in short: as §3
[14] = Ratio of EC50 for monkey glucagon receptor expressed in HEK293 cells to EC50 for human glucagon receptor expressed in HEK293 cells; format: cell-based; in short: as §2
[15] = AUC (0 to 22 hrs) in diet-induced obesity cynomolgus monkey model at 8 ug/kg, sc for 6 weeks on day 43 by LC-MS analysis; format: ADME, organism-based, Macaca fascicularis; set-up: dose 8 ug/kg, time < 22 hr, route subcutaneous; settings: in vivo, 0.008 mg/kg; in short: as §3
[16] = biological target: T1, Gastric inhibitory polypeptide receptor (Homo sapiens, UniProt P48546); experiment: Agonist activity at human GIP receptor expressed in HEK293 cells assessed as cAMP accumulation after 30 mins by HTRF assay; format: functional, cell-based
T1 sequence (P48546 whole entry): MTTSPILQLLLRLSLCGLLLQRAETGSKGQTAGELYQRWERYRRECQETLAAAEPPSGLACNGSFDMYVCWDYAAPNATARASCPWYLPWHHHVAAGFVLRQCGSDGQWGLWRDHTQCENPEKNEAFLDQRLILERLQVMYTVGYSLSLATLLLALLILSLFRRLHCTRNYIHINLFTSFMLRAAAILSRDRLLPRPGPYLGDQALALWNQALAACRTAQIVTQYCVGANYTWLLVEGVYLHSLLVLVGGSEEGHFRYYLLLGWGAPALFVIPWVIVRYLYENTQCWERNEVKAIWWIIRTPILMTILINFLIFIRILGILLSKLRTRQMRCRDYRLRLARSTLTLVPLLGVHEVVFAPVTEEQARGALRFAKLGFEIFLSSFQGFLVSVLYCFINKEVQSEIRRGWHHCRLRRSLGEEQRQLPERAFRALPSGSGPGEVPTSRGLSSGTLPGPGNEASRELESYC

[17] = biological target: Glucagon-like peptide 1 receptor (Homo sapiens, UniProt P43220); experiment: Agonist activity at human GLP1R expressed in HEK293 cells assessed as cAMP accumulation after 30 mins by HTRF assay; format: functional, cell-based
Chain of Glucagon-like peptide 1 receptor (Homo sapiens, UniProt P43220) (P43220 whole entry): as the sequence (F8V479 whole entry) above, with T4A, V17M, N135S, S143F, G225S, V228L, F260L, R264W, V272I counted along it

[18] = species on record: Homo sapiens; experiment: Selectivity ratio of EC50 for human glucagon receptor expressed in HEK293 cells to EC50 for human GLP1R expressed in HEK293 cells; format: cell-based; in short: as §2
[19] = Agonist activity at monkey GIP receptor expressed in HEK293 cells assessed as cAMP accumulation after 30 mins by HTRF assay; format: cell-based, Macaca mulatta; settings: Macaca mulatta, HEK293, 0.5 h; in short: as §2
[20] = tested on: Cynomolgus monkey; experiment: Hypoglycemic activity in diet-induced obesity cynomolgus monkey model assessed as plasma HbA1c level at 1.5 ug/kg on day 1 to 3, 3 ug/kg on day 4 to 6, 4.5 ug/kg on day 7 to 9, 6 ug/kg from day 10 to 17 and 8 ug/kg on day 18 to 42 administered sc once daily measured on day 43 post last dose (reference value: 8.7 +/- 0.8%); format: functional, Macaca fascicularis
[21] = Plasma concentration in diet-induced obesity cynomolgus monkey model at 8 ug/kg, sc for 6 weeks measured 1 hr post dose on day 43 by LC-MS analysis; format: ADME, organism-based, Macaca fascicularis; settings: 0.008 mg/kg; in short: as §3
[22] = Plasma concentration in diet-induced obesity cynomolgus monkey model at 8 ug/kg, sc for 6 weeks measured 22 hrs post dose on day 43 by LC-MS analysis; format: ADME, organism-based, Macaca fascicularis; settings: 0.008 mg/kg; in short: as §3

- solubility at 2 h [1]: ≥ 10000 µg/mL
- solubility at 2 h [2]: ≥ 10000 µg/mL
- EC50 [3]: 0.129 nM
- solubility at 2 h [5]: ≥ 10000 µg/mL
- concentration at 2 h [7]: 28 ng/mL
- EC50 [8]: 0.029 nM
- solubility at 2 h [9]: ≥ 10000 µg/mL
- concentration at 4 h [10]: 24.3 ng/mL
- concentration at 8 h [11]: 12.4 ng/mL
- EC50 [12]: 0.002 nM
- concentration at 1008 h [13]: 0.66 ng/mL
- AUC at 22 h [15]: 254 ng·h/mL
- EC50 [16]: 2.03 nM
- EC50 [17]: 0.0018 nM
- EC50 [19]: 2.05 nM
- concentration at 1 h [21]: 21.6 ng/mL
- concentration at 22 h [22]: 0.69 ng/mL
Structure (SMILES): CCCCCCCCCCCCCCCCC(=O)[C@H](CCN[C@@H](CCC(=O)NCCCC[C@H](NC(=O)[C@H](CCC(N)=O)NC(=O)[C@H](CCCCN)NC(=O)[C@H](CO)NC(=O)[C@H](CC(C)C)NC(=O)[C@H](CC(=O)O)NC(=O)[C@H](CO)NC(=O)[C@@H](NC(=O)[C@H](Cc1ccccc1)NC(=O)[C@@H](NC(=O)CNC(=O)[C@H](CCC(N)=O)NC(=O)C(C)(C)NC(=O)[C@@H](N)Cc1cnc[nH]1)[C@@H](C)O)[C@@H](C)O)C(=O)N[C@@H](CC(=O)O)C(=O)N[C@@H](CCC(=O)O)C(=O)N[C@@H](CCC(N)=O)C(=O)N[C@@H](CCCNC(=N)N)C(=O)N[C@@H](C)C(=O)N[C@@H](CCCCN)C(=O)N[C@@H](CC(C)C)C(=O)N[C@@H](Cc1ccccc1)C(=O)N[C@H](C(=O)N[C@@H](CCC(=O)O)C(=O)N[C@@H](Cc1c[nH]c2ccccc12)C(=O)N[C@@H](CC(C)C)C(=O)NC(C)(C)C(=O)N[C@@H](C)C(=O)NCC(=O)NCC(=O)N1CCC[C@H]1C(=O)N1CCC[C@H]1C(=O)N[C@@H](CO)C(=O)N[C@@H](C)C(=O)N[C@@H](CCCCN)C(=O)N1CCC[C@H]1C(=O)N1CCC[C@H]1C(=O)N1CCC[C@H]1C(=O)N[C@@H](CCCCN)C(N)=O)[C@@H](C)CC)C(=O)O)C(=O)O
- Activity [4]: 6.9%
- Ratio [6]: 5
- Ratio EC50 [14]: 4
- Ratio EC50 [18]: 10 to 15
- Activity [20]: 7.1%
